Source: ChEMBL document CHEMBL1147437, “Omega-carboxypyridyl substituted ureas as Raf kinase inhibitors: SAR of the amide substituent” (Bioorg Med Chem Lett, 2004)
Converted amounts (≈) assume the structure as drawn.

How the values were obtained:
[1] = target: RAF proto-oncogene serine/threonine-protein kinase (Homo sapiens, UniProt P04049); assay: Inhibitory activity against human Raf-1 kinase
How it was run: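 EE-tagged c-Raf and Mek made in baculovirus-infected Sf-9 cells, immuno-affinity purified. Raf (4 μg/mL) with Mek substrate (20 μg/mL) in 200 mM Tris pH 8.2, 100 mM NaCl, 20 mM 2-mercaptoethanol; compound added before starting with 10 μM γ-[³³P]ATP stock. 32 °C, 25 min; phosphocellulose filter capture, scintillation count.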

[2] = Solubility at pH 2.7; type: physicochemical; conditions: buffer
[3] = Solubility at pH 7.2; type: physicochemical; conditions: buffer
How it was run: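 Aqueous solubility determined in 0.5× PBS at pH 7.2; reported in µg/mL.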

Sequence of RAF proto-oncogene serine/threonine-protein kinase (P04049 whole entry): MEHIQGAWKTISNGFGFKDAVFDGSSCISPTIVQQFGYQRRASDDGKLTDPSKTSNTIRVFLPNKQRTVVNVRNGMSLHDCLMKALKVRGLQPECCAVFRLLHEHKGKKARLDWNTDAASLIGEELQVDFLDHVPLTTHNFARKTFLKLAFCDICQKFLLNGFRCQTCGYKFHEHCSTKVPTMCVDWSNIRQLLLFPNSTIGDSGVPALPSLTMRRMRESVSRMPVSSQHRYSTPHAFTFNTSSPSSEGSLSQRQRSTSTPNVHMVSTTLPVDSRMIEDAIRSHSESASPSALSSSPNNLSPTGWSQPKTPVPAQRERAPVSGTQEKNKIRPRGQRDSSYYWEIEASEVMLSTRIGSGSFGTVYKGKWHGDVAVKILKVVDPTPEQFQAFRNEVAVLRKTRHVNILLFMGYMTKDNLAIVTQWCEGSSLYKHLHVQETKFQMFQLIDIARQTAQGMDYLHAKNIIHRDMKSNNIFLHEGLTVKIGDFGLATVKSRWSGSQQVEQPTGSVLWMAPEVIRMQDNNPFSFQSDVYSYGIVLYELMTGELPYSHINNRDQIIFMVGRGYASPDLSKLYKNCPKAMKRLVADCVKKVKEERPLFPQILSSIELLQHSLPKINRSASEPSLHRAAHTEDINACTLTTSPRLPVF

SMILES | IC50 [1] | solubility [2] | solubility [3]
CC(C)(C)c1cc(NC(=O)Nc2ccc(Oc3cccc(C(=O)NCc4ccccc4)c3)cc2)no1 | 460 nM |  | 
O=C(Nc1ccc(Oc2ccnc(C(=O)NCCN3CCOCC3)c2)cc1)Nc1ccc(Br)c(C(F)(F)F)c1 | 60 nM | 39 µg/mL (≈ 64.1 µM) | ≤ 5 µg/mL
CNC(=O)c1cc(Oc2ccc(NC(=O)Nc3cc(C(F)(F)F)ccc3OC)cc2)ccn1 | 53 nM |  | 
O=C(Nc1ccc(Oc2cncc(C(=O)NCCN3CCOCC3)c2)cc1)Nc1ccc(Cl)c(C(F)(F)F)c1 | 140 nM | 36 µg/mL (≈ 63.8 µM) | ≤ 5 µg/mL
CCNC(=O)c1cc(Oc2ccc(NC(=O)Nc3cc(C(F)(F)F)ccc3OC)cc2)ccn1 | 460 nM |  | 
CN(C)C(=O)c1cc(Oc2ccc(NC(=O)Nc3ccc(Br)c(C(F)(F)F)c3)cc2)ccn1 | 170 nM |  | 
CCNC(=O)c1cccc(Oc2ccc(NC(=O)Nc3cc(C(C)(C)C)on3)cc2)c1 | 130 nM |  | 
CN(C)C(=O)c1cc(Oc2ccc(NC(=O)Nc3ccc(Cl)c(C(F)(F)F)c3)cc2)ccn1 | 300 nM |  | 
O=C(Nc1ccc(Oc2cccc(C(=O)NCCN3CCOCC3)c2)cc1)Nc1ccc(Cl)c(C(F)(F)F)c1 | 70 nM |  | 
O=C(Nc1ccc(Oc2ccnc(C(=O)NCCN3CCOCC3)c2)cc1)Nc1ccc(Cl)c(C(F)(F)F)c1 | 73 nM | 141 µg/mL (≈ 250 µM) | ≤ 5 µg/mL
COc1ccc(C(F)(F)F)cc1NC(=O)Nc1ccc(Oc2ccnc(C(=O)N(C)C)c2)cc1 | 330 nM |  | 
COc1ccc(C(F)(F)F)cc1NC(=O)Nc1ccc(Oc2cccc(C(=O)Nc3ccc(N4CCOCC4)cc3)c2)cc1 | 210 nM |  | 
CNC(=O)c1cccc(Oc2ccc(NC(=O)Nc3cc(C(C)(C)C)on3)cc2)c1 | 120 nM |  | 
CC(C)(C)c1cc(NC(=O)Nc2ccc(Oc3ccncc3)cc2)no1 | 230 nM |  | 
CC(C)(C)c1cc(NC(=O)Nc2ccc(Oc3cccc(C(=O)Nc4cccnc4)c3)cc2)no1 | 68 nM |  | 
COc1ccc(C(F)(F)F)cc1NC(=O)Nc1ccc(Oc2cncc(C(=O)NCCN(C)C)c2)cc1 | 100 nM | 129 µg/mL (≈ 249 µM) | 41 µg/mL (≈ 79.2 µM)
CCNC(=O)c1cc(Oc2ccc(NC(=O)Nc3ccc(Br)c(C(F)(F)F)c3)cc2)ccn1 | 27 nM |  | 
CC(C)(C)c1cc(NC(=O)Nc2ccc(Oc3cccc(C(=O)Nc4ccccc4)c3)cc2)no1 | 370 nM |  | 
COc1ccc(C(F)(F)F)cc1NC(=O)Nc1ccc(Oc2ccnc(C(=O)NCC(C)C)c2)cc1 | 500 nM |  | 
CNC(=O)c1cc(Oc2ccc(NC(=O)Nc3ccc(Br)c(C(F)(F)F)c3)cc2)ccn1 | 6 nM |  | 
COc1ccc(C(F)(F)F)cc1NC(=O)Nc1ccc(Oc2cncc(C(=O)NCCN3CCOCC3)c2)cc1 | 63 nM |  | 
CNC(=O)c1cncc(Oc2ccc(NC(=O)Nc3cc(C(F)(F)F)ccc3OC)cc2)c1 | 61 nM | ≤ 4 µg/mL | ≤ 4 µg/mL
CCCNC(=O)c1cccc(Oc2ccc(NC(=O)Nc3cc(C(C)(C)C)on3)cc2)c1 | 140 nM |  | 
CNC(=O)c1cc(Oc2ccc(NC(=O)Nc3cc(C(C)(C)C)on3)cc2)ccn1 | 38 nM |  | 
CN(C)C(=O)c1cccc(Oc2ccc(NC(=O)Nc3cc(C(C)(C)C)on3)cc2)c1 | 5800 nM |  | 
CC(C)(C)c1cc(NC(=O)Nc2ccc(Oc3ccccc3)cc2)no1 | 1100 nM |  | 

Results, then the compound that gave them:

IC50 [1] | solubility [2] | solubility [3] | SMILES
50 nM |  |  | CNC(=O)c1cncc(Oc2ccc(NC(=O)Nc3ccc(Cl)c(C(F)(F)F)c3)cc2)c1
410 nM |  |  | COc1ccc(C(F)(F)F)cc1NC(=O)Nc1ccc(Oc2cccc(C(=O)Nc3ccc(N(C)C)cc3)c2)cc1
2300 nM |  |  | CC(C)NC(=O)c1cc(Oc2ccc(NC(=O)Nc3ccc(Cl)c(C(F)(F)F)c3)cc2)ccn1
130 nM |  |  | CNC(=O)c1cccc(Oc2ccc(NC(=O)Nc3cc(C(F)(F)F)ccc3OC)cc2)c1
130 nM |  |  | CNC(=O)c1cccc(Oc2ccc(NC(=O)Nc3ccc(Cl)c(C(F)(F)F)c3)cc2)c1
150 nM |  |  | COc1ccc(NC(=O)c2cccc(Oc3ccc(NC(=O)Nc4cc(C(F)(F)F)ccc4OC)cc3)c2)cn1
44 nM |  |  | O=C(Nc1ccc(Oc2cccc(C(=O)Nc3cccnc3)c2)cc1)Nc1ccc(Cl)c(C(F)(F)F)c1
160 nM |  |  | O=C(Nc1ccc(Oc2cccc(C(=O)NCCNc3ccccc3)c2)cc1)Nc1ccc(Cl)c(C(F)(F)F)c1
130 nM |  |  | COc1ccncc1NC(=O)c1cccc(Oc2ccc(NC(=O)Nc3ccc(Cl)c(C(F)(F)F)c3)cc2)c1
82 nM |  |  | O=C(Nc1ccc(Oc2cccc(C(=O)NCCN3CCCCC3)c2)cc1)Nc1ccc(Cl)c(C(F)(F)F)c1
26 nM |  |  | CCNC(=O)c1cc(Oc2ccc(NC(=O)Nc3ccc(Cl)c(C(F)(F)F)c3)cc2)ccn1
110 nM |  |  | COCCNC(=O)c1cccc(Oc2ccc(NC(=O)Nc3ccc(Cl)c(C(F)(F)F)c3)cc2)c1
100 nM |  |  | COc1ccc(C(F)(F)F)cc1NC(=O)Nc1ccc(Oc2cccc(C(=O)Nc3cccnc3)c2)cc1
160 nM |  |  | O=C(Nc1ccc(Oc2cccc(C(=O)Nc3ccc(N4CCOCC4)cc3)c2)cc1)Nc1ccc(Cl)c(C(F)(F)F)c1
270 nM |  |  | CCC1CCCN1CNC(=O)c1cccc(Oc2ccc(NC(=O)Nc3ccc(Cl)c(C(F)(F)F)c3)cc2)c1 (configuration not stated)
230 nM |  |  | CN(C)c1ccc(NC(=O)c2cccc(Oc3ccc(NC(=O)Nc4ccc(Cl)c(C(F)(F)F)c4)cc3)c2)cc1
